From ChEMBL document CHEMBL1828519, “Tricyclic thiazolopyrazole derivatives as metabotropic glutamate receptor 4 positive allosteric modulators” (J Med Chem, 2011)
Values after ≈ are worked out from the molar mass of the structure shown.

Assays:
[1] = target: T1, Metabotropic glutamate receptor 1 (Homo sapiens, UniProt Q13255); experiment: Positive allosteric modulation of mGlu1 receptor assessed as potentiation of glutamate-induced calcium mobilization; type: functional
[2] = Intrinsic clearance in human microsomes; type: ADME, Microsome
In short: (§1)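 Intrinsic clearance measured in rat and human liver microsomes. Hepatic blood flow references given as 20 mL/min for rat and 1.5 L/min for human.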

[3] = Intrinsic clearance in rat microsomes; type: ADME, Microsome; in short: as §1
[4] = target: T1, Metabotropic glutamate receptor 1; experiment: Negative allosteric modulation of mGlu1 receptor
[5] = target: T2, Metabotropic glutamate receptor 7 (Homo sapiens, UniProt Q14831); experiment: Positive allosteric modulation of mGlu7 receptor assessed as potentiation of glutamate-induced calcium mobilization; type: functional
T2 sequence (Q14831 whole entry): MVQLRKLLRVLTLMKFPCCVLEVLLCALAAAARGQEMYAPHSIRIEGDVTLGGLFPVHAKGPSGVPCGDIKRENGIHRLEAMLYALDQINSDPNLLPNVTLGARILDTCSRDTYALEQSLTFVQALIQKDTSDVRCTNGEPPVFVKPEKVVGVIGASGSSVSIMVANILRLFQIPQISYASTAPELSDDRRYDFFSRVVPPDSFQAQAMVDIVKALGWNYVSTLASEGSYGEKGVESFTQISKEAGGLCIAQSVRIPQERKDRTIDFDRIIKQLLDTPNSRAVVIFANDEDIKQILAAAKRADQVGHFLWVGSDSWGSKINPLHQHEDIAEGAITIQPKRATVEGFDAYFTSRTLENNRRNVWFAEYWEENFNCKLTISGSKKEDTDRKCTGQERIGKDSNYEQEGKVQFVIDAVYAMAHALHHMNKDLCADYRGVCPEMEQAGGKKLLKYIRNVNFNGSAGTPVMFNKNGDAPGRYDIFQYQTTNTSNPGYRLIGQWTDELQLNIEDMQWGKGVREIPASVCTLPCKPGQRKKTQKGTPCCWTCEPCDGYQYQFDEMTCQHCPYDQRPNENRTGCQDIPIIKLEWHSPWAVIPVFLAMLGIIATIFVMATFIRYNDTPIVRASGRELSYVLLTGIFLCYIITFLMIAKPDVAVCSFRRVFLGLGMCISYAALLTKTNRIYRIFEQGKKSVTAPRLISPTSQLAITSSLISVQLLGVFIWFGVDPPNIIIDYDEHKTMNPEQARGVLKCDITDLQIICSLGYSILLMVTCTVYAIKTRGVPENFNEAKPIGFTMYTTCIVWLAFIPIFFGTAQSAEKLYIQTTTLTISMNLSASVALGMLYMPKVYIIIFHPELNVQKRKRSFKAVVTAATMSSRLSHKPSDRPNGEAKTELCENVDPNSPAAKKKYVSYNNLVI

[6] = target: T3, Metabotropic glutamate receptor 3 (Homo sapiens, UniProt Q14832); experiment: Positive allosteric modulation of mGlu3 receptor assessed as potentiation of glutamate-induced calcium mobilization; type: functional
[7] = target: T4, Metabotropic glutamate receptor 4 (Homo sapiens, UniProt Q14833); experiment: Positive allosteric modulation of human mGlu4 receptor expressed in BHK cells assessed as potentiation of glutamate-induced calcium mobilization after 1 hr by FLIPR assay; type: functional, cell-based
T4 sequence (Q14833 whole entry): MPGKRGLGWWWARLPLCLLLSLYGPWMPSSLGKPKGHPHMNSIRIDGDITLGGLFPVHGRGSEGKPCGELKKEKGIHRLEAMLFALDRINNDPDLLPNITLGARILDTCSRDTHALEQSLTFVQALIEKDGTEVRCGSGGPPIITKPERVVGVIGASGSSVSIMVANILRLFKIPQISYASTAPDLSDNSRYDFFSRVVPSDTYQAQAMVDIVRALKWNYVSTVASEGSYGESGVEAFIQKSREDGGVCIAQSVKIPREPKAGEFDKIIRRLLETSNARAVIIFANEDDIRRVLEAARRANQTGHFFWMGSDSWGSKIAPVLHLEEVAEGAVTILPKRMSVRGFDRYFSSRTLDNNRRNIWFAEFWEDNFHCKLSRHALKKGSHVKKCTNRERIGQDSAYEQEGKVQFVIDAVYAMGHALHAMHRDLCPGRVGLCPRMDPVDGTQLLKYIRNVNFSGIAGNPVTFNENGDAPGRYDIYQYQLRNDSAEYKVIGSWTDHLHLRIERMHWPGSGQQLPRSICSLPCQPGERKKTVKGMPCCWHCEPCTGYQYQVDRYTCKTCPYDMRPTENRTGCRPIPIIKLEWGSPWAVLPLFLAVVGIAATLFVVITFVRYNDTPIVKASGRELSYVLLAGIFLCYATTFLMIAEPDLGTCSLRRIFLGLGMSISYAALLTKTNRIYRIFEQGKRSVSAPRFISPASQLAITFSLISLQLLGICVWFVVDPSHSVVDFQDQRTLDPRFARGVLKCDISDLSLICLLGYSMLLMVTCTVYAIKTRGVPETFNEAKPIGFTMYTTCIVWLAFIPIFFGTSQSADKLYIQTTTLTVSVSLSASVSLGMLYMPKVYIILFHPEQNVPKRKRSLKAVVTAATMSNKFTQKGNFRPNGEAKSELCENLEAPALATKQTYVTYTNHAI
In short: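 Stable BHK line co-expressing human mGlu4 and murine Gα15, plated on poly-D-lysine 24 h ahead. Cells loaded 1 h at 37 °C, 5% CO2 with Calcium 3 dye in HBSS/20 mM HEPES pH 7.4, 0.1% BSA, 2.5 mM probenecid. Test agent added with an EC20 glutamate challenge. Peak fluorescence change read by FLIPR and fitted to the Hill equation. At least two independent runs in duplicate, means reported.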

[8] = Kinetic solubility of the compound at pH 7.4 at room temperature; type: physicochemical; conditions: buffer, read-out: Kinetic_solubility
In short: (§2)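 Kinetic solubility measured from DMSO stock solutions at room temperature. Assay run at the pH named in each line.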

[9] = target: T5, Metabotropic glutamate receptor 2 (Homo sapiens, UniProt Q14416); experiment: Negative allosteric modulation of mGlu2 receptor
T5 sequence (Q14416 whole entry): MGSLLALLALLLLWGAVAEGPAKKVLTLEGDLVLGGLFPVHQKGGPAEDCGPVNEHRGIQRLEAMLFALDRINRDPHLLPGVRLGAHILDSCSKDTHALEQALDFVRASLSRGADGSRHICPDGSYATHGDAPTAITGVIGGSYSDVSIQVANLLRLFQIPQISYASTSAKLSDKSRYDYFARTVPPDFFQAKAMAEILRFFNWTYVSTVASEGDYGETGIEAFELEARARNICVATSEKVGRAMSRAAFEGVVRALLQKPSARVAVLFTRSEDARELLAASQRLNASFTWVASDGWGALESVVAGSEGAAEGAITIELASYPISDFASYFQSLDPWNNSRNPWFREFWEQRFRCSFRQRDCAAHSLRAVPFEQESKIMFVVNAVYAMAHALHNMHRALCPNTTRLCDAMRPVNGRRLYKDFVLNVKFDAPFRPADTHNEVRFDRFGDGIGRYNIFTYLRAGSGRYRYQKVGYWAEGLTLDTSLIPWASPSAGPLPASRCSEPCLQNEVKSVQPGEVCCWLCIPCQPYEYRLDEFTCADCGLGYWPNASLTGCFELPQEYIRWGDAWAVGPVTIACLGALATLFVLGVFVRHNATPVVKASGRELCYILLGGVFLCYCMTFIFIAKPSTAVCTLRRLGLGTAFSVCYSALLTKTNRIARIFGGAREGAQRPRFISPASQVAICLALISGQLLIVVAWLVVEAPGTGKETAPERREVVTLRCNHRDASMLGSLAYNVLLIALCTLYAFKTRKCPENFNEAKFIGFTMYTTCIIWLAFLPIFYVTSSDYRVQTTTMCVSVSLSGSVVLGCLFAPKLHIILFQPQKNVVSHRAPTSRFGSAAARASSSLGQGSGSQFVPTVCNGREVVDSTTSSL

[10] = Apparent permeability of the compound by PAMPA assay; type: ADME
In short: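 Passive permeability measured in a PAMPA assay.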

[11] = Kinetic solubility of the compound at pH 1.5 at room temperature; type: physicochemical; conditions: buffer, read-out: Kinetic_solubility; in short: as §2
P-gp (MDR1) [12] = experiment: Apparent permeability from basolateral to apical side of dog MDCK cells expressing human MDR1 by P-gp substrate assay; type: ADME, cell-based, Canis lupus familiaris
In short: (§3)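 MDCK cells transfected with human MDR1, used as a P-gp substrate assay. Permeability measured in both directions, apical-to-basolateral and basolateral-to-apical. The efflux ratio is taken as B→A over A→B.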

[13] = Plasma protein binding in rat; type: ADME, cell-free; conditions: read-out: PPB (converted)
P-gp (MDR1) [14] = experiment: Apparent permeability from apical to basolateral side of dog MDCK cells expressing human MDR1 by P-gp substrate assay; type: ADME, cell-based, Canis lupus familiaris; in short: as §3
[15] = Drug uptake in Sprague-Dawley rat brain at 10 mg/kg, po after 1 hr; type: ADME, organism-based; design: dose 10 mg/kg, route oral; conditions: read-out: Drug uptake
In short: (§4)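 Sprague-Dawley rats given 10 mg/kg orally as a suspension in 20% aqueous hydroxypropyl-β-cyclodextrin. Plasma and brain levels taken at 1 h post-dose. Brain/plasma ratio derived from these levels.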

[16] = Plasma concentration in Sprague-Dawley rat at 10 mg/kg, po after 1 hr; type: ADME, organism-based; design: dose 10 mg/kg, route oral; in short: as §4
[17] = Ratio of drug level in brain to plasma of Sprague-Dawley rat at 10 mg/kg, po after 1 hr; type: ADME, organism-based; design: dose 10 mg/kg, route oral; conditions: read-out: BPR; in short: as §4
[18] = Fraction unbound in rat brain; type: ADME, tissue-based
In short: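 Brain free fraction determined by dialysis of rat brain homogenate.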

[19] = target: T3, Metabotropic glutamate receptor 3; experiment: Negative allosteric modulation of mGlu3 receptor
[20] = target: T6, Metabotropic glutamate receptor 5 (Homo sapiens, UniProt P41594); experiment: Positive allosteric modulation of mGlu5 receptor assessed as potentiation of glutamate-induced calcium mobilization; type: functional
T6 sequence (P41594 whole entry): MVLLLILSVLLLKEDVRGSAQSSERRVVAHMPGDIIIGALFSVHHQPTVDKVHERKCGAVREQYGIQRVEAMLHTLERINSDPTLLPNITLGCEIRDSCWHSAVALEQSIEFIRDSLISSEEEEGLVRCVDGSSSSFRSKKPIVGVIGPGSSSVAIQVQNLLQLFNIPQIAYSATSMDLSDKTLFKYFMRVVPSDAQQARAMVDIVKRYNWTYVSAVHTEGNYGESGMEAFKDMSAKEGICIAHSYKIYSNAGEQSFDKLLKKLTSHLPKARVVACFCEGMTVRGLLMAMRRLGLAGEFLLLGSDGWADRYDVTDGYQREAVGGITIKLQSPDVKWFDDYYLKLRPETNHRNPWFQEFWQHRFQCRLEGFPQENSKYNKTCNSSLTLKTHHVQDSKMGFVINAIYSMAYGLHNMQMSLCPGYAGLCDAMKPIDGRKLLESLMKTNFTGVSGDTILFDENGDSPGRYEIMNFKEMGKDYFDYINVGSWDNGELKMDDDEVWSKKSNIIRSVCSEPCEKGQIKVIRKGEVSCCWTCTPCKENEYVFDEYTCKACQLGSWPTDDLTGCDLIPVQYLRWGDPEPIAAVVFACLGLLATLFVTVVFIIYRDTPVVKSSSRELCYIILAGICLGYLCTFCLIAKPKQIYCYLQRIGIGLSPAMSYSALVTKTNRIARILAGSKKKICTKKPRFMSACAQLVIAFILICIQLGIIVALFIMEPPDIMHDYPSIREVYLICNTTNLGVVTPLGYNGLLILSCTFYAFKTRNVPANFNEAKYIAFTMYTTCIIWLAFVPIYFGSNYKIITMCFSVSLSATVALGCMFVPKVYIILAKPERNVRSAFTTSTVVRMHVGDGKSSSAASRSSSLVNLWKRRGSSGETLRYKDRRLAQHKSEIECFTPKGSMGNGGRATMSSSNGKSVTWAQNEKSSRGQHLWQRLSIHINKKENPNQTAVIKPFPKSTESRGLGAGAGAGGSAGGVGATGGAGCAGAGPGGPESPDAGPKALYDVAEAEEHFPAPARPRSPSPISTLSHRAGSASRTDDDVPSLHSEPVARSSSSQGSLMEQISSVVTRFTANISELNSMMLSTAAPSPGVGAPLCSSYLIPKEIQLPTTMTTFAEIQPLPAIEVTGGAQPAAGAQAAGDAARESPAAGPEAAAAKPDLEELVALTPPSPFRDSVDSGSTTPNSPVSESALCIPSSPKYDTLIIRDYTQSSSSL

[21] = Plasma protein binding in human; type: ADME, cell-free; conditions: read-out: PPB (converted)
[22] = Lipophilicity, log D of the compound at pH 7.4; type: physicochemical; conditions: buffer
[23] = target: T2, Metabotropic glutamate receptor 7; experiment: Negative allosteric modulation of mGlu7 receptor
[24] = target: T6, Metabotropic glutamate receptor 5; experiment: Negative allosteric modulation of mGlu5 receptor
[25] = target: T5, Metabotropic glutamate receptor 2; experiment: Positive allosteric modulation of mGlu2 receptor assessed as potentiation of glutamate-induced calcium mobilization; type: functional
[26] = Fraction unbound in rat plasma; type: ADME, cell-free
[27] = Fraction unbound in human plasma; type: ADME, cell-free
[28] = target: T4, Metabotropic glutamate receptor 4; experiment: Positive allosteric modulation of human mGlu4 receptor expressed in BHK cells assessed as potentiation of glutamate-induced response after 1 hr by FLIPR assay relative to glutamate; type: cell-based
In short: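 BHK cells stably co-expressing human mGlu4 and murine G-protein […], grown in DMEM at 37 °C, 5% CO₂. Cells seeded 24 h before assay, then loaded with Calcium 3 no-wash dye in HBSS/HEPES pH 7.4 with 0.1% BSA and 2.5 mM probenecid for 1 h at 37 °C. FLIPR calcium read after stimulation with EC₂₀ glutamate plus compound. Emax is percent of maximal glutamate response. Mean of ≥2 independent duplicate experiments.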

[29] = Drug uptake in Sprague-Dawley rat cerebrospinal fluid at 10 mg/kg, sc after 1 hr

T1 sequence (Q13255 whole entry): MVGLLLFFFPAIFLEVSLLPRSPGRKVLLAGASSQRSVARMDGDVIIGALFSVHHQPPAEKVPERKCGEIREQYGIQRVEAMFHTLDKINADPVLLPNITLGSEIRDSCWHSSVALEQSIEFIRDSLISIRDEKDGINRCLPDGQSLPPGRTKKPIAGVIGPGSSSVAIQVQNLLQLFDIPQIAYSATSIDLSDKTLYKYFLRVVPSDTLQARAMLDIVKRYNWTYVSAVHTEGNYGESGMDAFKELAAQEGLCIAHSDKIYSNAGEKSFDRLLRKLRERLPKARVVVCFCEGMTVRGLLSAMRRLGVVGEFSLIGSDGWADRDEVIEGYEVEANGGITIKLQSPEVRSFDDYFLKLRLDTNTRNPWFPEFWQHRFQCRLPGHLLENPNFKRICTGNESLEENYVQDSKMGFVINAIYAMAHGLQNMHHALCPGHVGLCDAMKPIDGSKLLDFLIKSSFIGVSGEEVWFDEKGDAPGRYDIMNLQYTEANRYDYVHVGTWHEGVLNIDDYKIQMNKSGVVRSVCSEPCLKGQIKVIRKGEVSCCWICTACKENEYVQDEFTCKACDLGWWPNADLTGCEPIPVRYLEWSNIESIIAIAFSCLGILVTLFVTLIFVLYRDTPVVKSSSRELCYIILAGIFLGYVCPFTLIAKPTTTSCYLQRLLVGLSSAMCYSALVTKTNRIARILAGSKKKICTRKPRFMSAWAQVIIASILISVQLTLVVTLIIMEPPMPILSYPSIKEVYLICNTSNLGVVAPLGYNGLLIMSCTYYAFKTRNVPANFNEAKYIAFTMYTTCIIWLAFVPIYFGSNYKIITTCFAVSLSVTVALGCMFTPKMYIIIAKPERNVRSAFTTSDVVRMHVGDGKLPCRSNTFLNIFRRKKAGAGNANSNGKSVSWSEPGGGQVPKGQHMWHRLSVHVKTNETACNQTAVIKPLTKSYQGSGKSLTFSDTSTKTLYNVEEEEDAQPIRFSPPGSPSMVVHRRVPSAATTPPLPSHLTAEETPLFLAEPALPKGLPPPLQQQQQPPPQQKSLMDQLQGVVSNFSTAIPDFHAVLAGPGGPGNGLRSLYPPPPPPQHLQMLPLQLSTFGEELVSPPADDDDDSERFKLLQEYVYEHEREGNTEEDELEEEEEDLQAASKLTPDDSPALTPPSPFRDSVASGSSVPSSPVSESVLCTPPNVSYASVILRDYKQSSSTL

EC50 [1] [µM] | CL [2] [L/min] | CL [3] [mL/min] | IC50 [4] [µM] | EC50 [5] [µM] | EC50 [6] [µM] | EC50 [7] [µM] | solubility kinetic [8] [µM] | IC50 [9] [µM] | Papp [10] [×10⁻⁶ cm/s] | solubility kinetic [11] [µM] | Papp B→A (P-gp (MDR1) [12]) [×10⁻⁶ cm/s] | fraction unbound [13] | Papp A→B (P-gp (MDR1) [14]) [×10⁻⁶ cm/s] | concentration at 1 h [15] [ng/g] | concentration at 1 h [16] [ng/mL] | Kp at 1 h [17] | fraction unbound [18] | logD [22] | fraction unbound [26] | also measured | Structure (SMILES)
> 10 | 5.6 | 37 | > 10 | > 10 | > 10 | 0.22 | 0.1 (≈ 0.0269 µg/mL) | > 10 | 3 | 220 (≈ 59.3 µg/mL) | 7.7 | 0.023 | 22 | 517 | 987 | 0.5 | 0.0043 | 4 | 0.023 | IC50 [19]: > 10 µM; EC50 [20]: > 10 µM; fraction unbound [21]: 0.008; IC50 [23]: > 10 µM; IC50 [24]: > 10 µM; EC50 [25]: > 10 µM | c1ccc(Nc2nc3c(s2)CCc2[nH]ncc2-3)nc1
> 10 | 10 | 36 | > 10 | > 10 | > 10 | 0.009 | 1.2 (≈ 0.34 µg/mL) | > 10 | 9.4 | 240 (≈ 68 µg/mL) | 13 | 0.011 | 24 | 200 | 259 | 0.8 | 0.0043 | 5 | 0.011 | IC50 [19]: > 10 µM; EC50 [20]: > 10 µM; fraction unbound [21]: 0.006; IC50 [23]: > 10 µM; IC50 [24]: > 10 µM; EC50 [25]: > 10 µM | c1ccc(Nc2nc3c(s2)CCCc2[nH]ncc2-3)nc1
 | 11 | 61 |  |  |  | 0.41 | 120 (≈ 29.2 µg/mL) |  | 32.9 | 220 (≈ 53.5 µg/mL) |  |  |  | 744 | 766 | 1 | 0.014 | 3.1 | 0.092 | fraction unbound [27]: 0.035; Emax [28]: 72%; concentration at 1 h [29]: 52 ng/mL | c1ccc(Nc2nc(-c3cn[nH]c3)cs2)nc1
> 10 | 9 | 92 | > 10 | > 10 | > 10 | 0.007 | 3 (≈ 0.853 µg/mL) | > 10 | 1.5 | 100 (≈ 28.4 µg/mL) | 21 | 0.006 | 33 | 3.1 | 0.7 |  | 0.016 | 3.8 | 0.006 | IC50 [19]: > 10 µM; EC50 [20]: > 10 µM; fraction unbound [21]: 0.031; IC50 [23]: > 10 µM; IC50 [24]: > 10 µM; EC50 [25]: > 10 µM | c1cnc(Nc2nc3c(s2)CCCc2[nH]ncc2-3)nc1
